Common to all, as to type: cell-based
For series [1], the system named is L5178Y. In words: Inhibition of Pgp expressed in mouse L5178Y cells at 1 uM relative to control. The gist of the method: (§1)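 L5178Y mouse T lymphoma cells transduced with human mdr1 retrovirus (colchicine-selected) and parental L5178Y, 2×10^6/mL in serum-free McCoy's 5A, preincubated with inhibitor 10 min at rt. Rhodamine 123 (5.2 µM final) added for 20 min at 37 °C. Cells washed twice, resuspended in PBS, 1×10^4 cells read by flow cytometry. R = treated/untreated fluorescence ratio, divided by the parental-line ratio.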

Series [2] has as its system L5178Y. In words: Inhibition of Pgp expressed in mouse L5178Y cells at 10 uM relative to control. Put shortly: as §1
Series [3] concerns the target Multidrug resistance-associated protein 1 (Homo sapiens, UniProt P33527). In words: Inhibition of MRP1 expressed in human A2780 cells at 10 uM relative to control. Conditions: a2780, 10 µM.
The target of series [4] is ATP-binding cassette sub-family C member 2 (Homo sapiens, UniProt Q92887). Description: Inhibition of MRP2 expressed in human A2780 cells at 10 uM relative to control. The following applies: a2780, 10 µM. The gist of the method:
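Cisplatin-induced A2780RCIS ovarian cells (maintained with cisplatin 10 ng/mL) and parental A2780P were seeded for 24 h, given fresh medium with inhibitor for 20 min at 37 °C, then carboxyfluorescein diacetate (2 µM final) for 40 min at 37 °C. After ice-cold PBS washes, 10,000 events were read by flow cytometry (488 nm excitation, 530 nm filter). MRP2 value = A2780RCIS uptake minus the MRP1-specific uptake in A2780P.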

Series [5] addresses T1, Broad substrate specificity ATP-binding cassette transporter ABCG2 (Homo sapiens, UniProt Q9UNQ0).
T1 sequence (Q9UNQ0 whole entry): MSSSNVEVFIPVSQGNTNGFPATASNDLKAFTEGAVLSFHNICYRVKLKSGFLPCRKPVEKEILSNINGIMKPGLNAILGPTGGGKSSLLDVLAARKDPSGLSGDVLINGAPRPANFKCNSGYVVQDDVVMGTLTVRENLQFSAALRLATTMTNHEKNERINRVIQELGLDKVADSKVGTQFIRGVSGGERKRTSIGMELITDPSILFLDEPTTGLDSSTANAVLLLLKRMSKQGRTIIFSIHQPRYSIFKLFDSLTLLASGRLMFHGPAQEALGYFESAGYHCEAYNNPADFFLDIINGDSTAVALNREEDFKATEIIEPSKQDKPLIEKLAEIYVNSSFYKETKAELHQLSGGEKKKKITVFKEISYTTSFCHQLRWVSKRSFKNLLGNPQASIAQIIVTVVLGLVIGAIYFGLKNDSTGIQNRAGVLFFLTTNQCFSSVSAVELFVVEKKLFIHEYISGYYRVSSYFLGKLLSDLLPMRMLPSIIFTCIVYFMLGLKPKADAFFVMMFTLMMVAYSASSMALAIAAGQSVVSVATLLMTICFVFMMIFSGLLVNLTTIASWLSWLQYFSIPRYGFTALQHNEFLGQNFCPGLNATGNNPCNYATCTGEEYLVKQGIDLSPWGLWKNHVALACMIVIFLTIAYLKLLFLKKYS
In words: Inhibition of BCRP expressed in human EPG-257RNOV cells at 0.1 uM relative to control. The gist of the method:
(§2)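 BCRP-overexpressing EPG85-257RNOV gastric carcinoma cells (kept in medium with mitoxantrone 0.2 µg/mL), 0.5×10^6 cells/mL, exposed to inhibitor 20 min at 37 °C. Mitoxantrone (20 µM final) then added for 60 min at 37 °C. Cells trypsinized, washed in ice-cold PBS, 10,000 events read by flow cytometry (488 nm excitation, 670 nm filter). R = treated/untreated fluorescence quotient, divided by the same quotient in parental EPG85-257P.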

Series [6] deals with T1, Broad substrate specificity ATP-binding cassette transporter ABCG2. In words: Inhibition of BCRP expressed in human EPG-257RNOV cells at 1 uM relative to control. Put shortly:
as §2

Data on 15 compounds can be found in ChEMBL document CHEMBL1177685, “Novel structure-activity relationships and selectivity profiling of cage dimeric 1,4-dihydropyridines as multidrug resistance (MDR) modulators” (Bioorg Med Chem, 2010).

Sequence of Multidrug resistance-associated protein 1 (P33527 whole entry): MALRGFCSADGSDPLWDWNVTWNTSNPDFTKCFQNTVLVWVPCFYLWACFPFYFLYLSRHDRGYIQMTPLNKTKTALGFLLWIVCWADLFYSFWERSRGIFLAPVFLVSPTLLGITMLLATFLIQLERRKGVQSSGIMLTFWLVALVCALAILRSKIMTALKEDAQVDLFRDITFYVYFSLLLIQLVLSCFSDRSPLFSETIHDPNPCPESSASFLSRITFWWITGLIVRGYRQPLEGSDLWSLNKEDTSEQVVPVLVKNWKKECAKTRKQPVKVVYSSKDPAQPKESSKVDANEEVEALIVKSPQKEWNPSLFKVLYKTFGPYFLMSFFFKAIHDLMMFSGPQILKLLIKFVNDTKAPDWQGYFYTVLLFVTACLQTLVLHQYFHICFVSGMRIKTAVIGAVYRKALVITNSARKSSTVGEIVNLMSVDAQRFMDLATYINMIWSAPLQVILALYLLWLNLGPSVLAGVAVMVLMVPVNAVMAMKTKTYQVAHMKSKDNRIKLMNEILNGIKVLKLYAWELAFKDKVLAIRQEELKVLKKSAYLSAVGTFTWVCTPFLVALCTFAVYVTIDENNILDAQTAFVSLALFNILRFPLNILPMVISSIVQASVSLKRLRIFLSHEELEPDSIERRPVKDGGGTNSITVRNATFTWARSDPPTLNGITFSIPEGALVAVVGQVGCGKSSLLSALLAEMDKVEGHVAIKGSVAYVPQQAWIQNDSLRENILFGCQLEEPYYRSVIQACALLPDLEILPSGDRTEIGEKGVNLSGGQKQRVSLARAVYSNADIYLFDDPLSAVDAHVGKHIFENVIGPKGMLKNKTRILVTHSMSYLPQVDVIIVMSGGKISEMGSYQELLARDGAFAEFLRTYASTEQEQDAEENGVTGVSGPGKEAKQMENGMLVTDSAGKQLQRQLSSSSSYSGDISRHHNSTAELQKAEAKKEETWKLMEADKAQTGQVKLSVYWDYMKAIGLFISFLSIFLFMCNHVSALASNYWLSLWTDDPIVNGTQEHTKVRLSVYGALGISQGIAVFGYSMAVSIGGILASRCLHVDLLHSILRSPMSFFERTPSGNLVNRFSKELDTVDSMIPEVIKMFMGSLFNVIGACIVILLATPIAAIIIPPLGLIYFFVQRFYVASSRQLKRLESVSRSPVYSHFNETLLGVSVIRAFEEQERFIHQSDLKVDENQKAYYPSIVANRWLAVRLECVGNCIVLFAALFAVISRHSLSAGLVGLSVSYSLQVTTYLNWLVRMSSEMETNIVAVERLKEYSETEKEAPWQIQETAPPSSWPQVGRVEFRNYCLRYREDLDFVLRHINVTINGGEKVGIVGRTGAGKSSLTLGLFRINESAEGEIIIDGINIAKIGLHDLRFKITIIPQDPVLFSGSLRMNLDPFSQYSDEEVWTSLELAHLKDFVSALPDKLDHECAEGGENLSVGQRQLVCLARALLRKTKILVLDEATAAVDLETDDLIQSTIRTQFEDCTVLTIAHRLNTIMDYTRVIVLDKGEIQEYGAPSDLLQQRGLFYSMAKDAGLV
Sequence of ATP-binding cassette sub-family C member 2 (Q92887 whole entry): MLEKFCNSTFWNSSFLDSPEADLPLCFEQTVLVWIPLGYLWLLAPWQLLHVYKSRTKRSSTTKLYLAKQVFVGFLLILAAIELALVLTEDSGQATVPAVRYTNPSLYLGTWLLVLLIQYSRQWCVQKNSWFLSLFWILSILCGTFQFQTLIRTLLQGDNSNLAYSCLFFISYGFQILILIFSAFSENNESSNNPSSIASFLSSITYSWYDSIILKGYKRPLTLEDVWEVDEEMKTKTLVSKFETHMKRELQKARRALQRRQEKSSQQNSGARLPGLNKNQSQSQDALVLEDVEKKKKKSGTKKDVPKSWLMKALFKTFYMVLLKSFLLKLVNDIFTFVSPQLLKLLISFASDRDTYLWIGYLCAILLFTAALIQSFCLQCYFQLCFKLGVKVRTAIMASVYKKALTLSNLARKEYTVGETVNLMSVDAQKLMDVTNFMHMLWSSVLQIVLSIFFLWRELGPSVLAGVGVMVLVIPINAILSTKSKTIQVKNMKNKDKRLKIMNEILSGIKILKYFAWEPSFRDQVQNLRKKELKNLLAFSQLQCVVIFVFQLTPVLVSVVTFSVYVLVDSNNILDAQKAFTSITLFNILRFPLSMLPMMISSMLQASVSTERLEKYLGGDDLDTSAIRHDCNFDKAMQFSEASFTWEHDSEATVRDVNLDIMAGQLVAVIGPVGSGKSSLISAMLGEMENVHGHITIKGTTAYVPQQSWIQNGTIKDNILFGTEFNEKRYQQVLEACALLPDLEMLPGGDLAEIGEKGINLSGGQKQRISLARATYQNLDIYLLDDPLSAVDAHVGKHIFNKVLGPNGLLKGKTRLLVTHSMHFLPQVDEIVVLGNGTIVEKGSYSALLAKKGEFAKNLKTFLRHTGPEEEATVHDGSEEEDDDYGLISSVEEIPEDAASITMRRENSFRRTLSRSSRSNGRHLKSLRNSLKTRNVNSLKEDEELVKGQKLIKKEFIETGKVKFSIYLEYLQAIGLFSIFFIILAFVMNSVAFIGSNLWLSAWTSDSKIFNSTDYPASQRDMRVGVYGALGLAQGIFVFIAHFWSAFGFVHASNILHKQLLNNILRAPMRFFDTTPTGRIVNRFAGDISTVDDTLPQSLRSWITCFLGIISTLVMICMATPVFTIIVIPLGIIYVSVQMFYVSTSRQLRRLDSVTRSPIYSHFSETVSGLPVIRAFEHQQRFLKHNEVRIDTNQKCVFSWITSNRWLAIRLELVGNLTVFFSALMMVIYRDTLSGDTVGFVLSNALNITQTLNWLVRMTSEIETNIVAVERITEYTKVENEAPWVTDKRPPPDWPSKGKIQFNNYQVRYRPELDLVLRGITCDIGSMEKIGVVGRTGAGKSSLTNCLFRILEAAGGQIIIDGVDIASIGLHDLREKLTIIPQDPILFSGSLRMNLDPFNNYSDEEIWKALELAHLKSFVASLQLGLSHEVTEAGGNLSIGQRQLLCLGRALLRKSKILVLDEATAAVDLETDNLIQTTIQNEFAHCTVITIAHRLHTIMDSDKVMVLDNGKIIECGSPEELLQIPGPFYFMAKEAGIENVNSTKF

Consider `OC[C@]12C3N(Cc4cccc(OCc5ccccc5)c4)C4[C@@]5(CO)C(N(Cc6cccc(OCc7ccccc7)c6)C1[C@]3(CO)[C@@H]5c1ccccc1)[C@]4(CO)[C@@H]2c1ccccc1`, for which the Ratio in the series with L5178Y [1] amounted to 117; in the series with L5178Y [2] it was 205; in series [3], 2.8; in series [4], 0.97; in series [5], 1.5; in series [6], 4.2.

Consider `OC[C@]12C3N(Cc4ccc(O)cc4)C4[C@@]5(CO)C(N(Cc6ccc(O)cc6)C1[C@]3(CO)[C@@H]5c1ccccc1)[C@]4(CO)[C@@H]2c1ccccc1`, for which the Ratio in the series with L5178Y [1] is 1.5; in the series with L5178Y [2], 3.3; in series [3] it was 1.6; in series [4], 0.82; in series [6], 1.1.

On to `OC[C@]12C3N(Cc4ccccc4)C4[C@@]5(CO)C(N(Cc6ccccc6)C1[C@]3(CO)[C@@H]5c1ccc(OCc3ccccc3)cc1)[C@]4(CO)[C@@H]2c1ccc(OCc2ccccc2)cc1`, for which the Ratio is 3.3 with L5178Y [1]; 47 with L5178Y [2]; 1 in series [3]; 1.56 in series [4]; 1.4 in series [5]; 3.5 in series [6].

Take `OC[C@]12C3N(Cc4ccccc4)C4[C@@]5(CO)C(N(Cc6ccccc6)C1[C@]3(CO)[C@@H]5c1cccc(OCc3ccccc3)c1)[C@]4(CO)[C@@H]2c1cccc(OCc2ccccc2)c1`: the Ratio with L5178Y [1] was determined as 65; with L5178Y [2] it was 125; in series [3] it was 1.9; in series [4], 0.97; in series [5] it was 1.3; in series [6], 2.8.

Regarding `OC[C@]12C3N(Cc4cccnc4)C4[C@@]5(CO)C(N(Cc6cccnc6)C1[C@]3(CO)[C@@H]5c1ccccc1)[C@]4(CO)[C@@H]2c1ccccc1`, the Ratio with L5178Y [1] came out at 1.2; with L5178Y [2], 1.1; in series [3] it was 1.1; in series [4], 0.9.

With `COc1ccc2c(c1)c(CC(=O)O)c(C)n2C(=O)c1ccc(Cl)cc1` [INDOMETHACIN], the Ratio in series [3] amounted to 4.1; in series [4], 0.75.

As for `COc1ccc2c3c([nH]c2c1)[C@H](C=C(C)C)N1C(=O)[C@@H]2CCCN2C(=O)[C@@H]1C3` [FUMITREMORGIN], the Ratio in series [5] stood at 1.9; in series [6], 6.

For the compound `OC[C@]12C3N(Cc4ccccc4)C4[C@@]5(CO)C(N(Cc6ccccc6)C1[C@]3(CO)[C@@H]5c1ccncc1)[C@]4(CO)[C@@H]2c1ccncc1`, the Ratio in the series with L5178Y [1] worked out at 2.4; in the series with L5178Y [2], 7.7; in series [3] it was 2.2; in series [4], 0.74; in series [6] it was 1.2.

Turning to `COc1ccc(CN2C3[C@]4(CO)C5N(Cc6ccc(OC)cc6)C6[C@@](CO)(C2[C@]6(CO)[C@H]4c2ccccc2)[C@H](c2ccccc2)[C@@]35CO)cc1`, the Ratio came to 3.5 with L5178Y [1]; 13 in the series with L5178Y [2]; 3.4 in series [3]; 1.1 in series [4]; 1.2 in series [5]; 3.2 in series [6].

Take `OC[C@]12C3N(Cc4ccccc4)C4[C@@]5(CO)C(N(Cc6ccccc6)C1[C@]3(CO)[C@@H]5c1cccc(O)c1)[C@]4(CO)[C@@H]2c1cccc(O)c1`: the Ratio in the series with L5178Y [1] came out at 1.2; with L5178Y [2], 3; in series [3], 1.3; in series [4] it was 1.05; in series [6], 1.1.

As to `OC[C@]12C3N(Cc4ccccc4)C4[C@@]5(CO)C(N(Cc6ccccc6)C1[C@]3(CO)[C@@H]5c1ccc(O)cc1)[C@]4(CO)[C@@H]2c1ccc(O)cc1`, the Ratio stood at 1.3 in the series with L5178Y [1]; 1.5 in the series on L5178Y [2]; 1.8 in series [3]; 0.63 in series [4]; 1.5 in series [6].

`OC[C@]12C3N(Cc4ccc(OCc5ccccc5)cc4)C4[C@@]5(CO)C(N(Cc6ccc(OCc7ccccc7)cc6)C1[C@]3(CO)[C@@H]5c1ccccc1)[C@]4(CO)[C@@H]2c1ccccc1`: the Ratio turned out to be 2.3 in the series with L5178Y [1]; 28 with L5178Y [2]; 2.5 in series [3]; 0.75 in series [4]; 1.2 in series [6].

For the compound `OC[C@]12C3N(Cc4ccccc4)C4[C@@]5(CO)C(N(Cc6ccccc6)C1[C@]3(CO)[C@@H]5c1ccccc1)[C@]4(CO)[C@@H]2c1ccccc1`, the Ratio amounted to 4.1 in the series on L5178Y [1]; 29 in the series with L5178Y [2]; 2.3 in series [3]; 1.02 in series [4]; 1.1 in series [5]; 1.9 in series [6].

With `COc1ccc(CN2C3[C@]4(CO)C5N(Cc6ccc(OC)cc6)C6[C@@](CO)(C2[C@]6(CO)[C@H]4c2ccc(OC)cc2)[C@H](c2ccc(OC)cc2)[C@@]35CO)cc1`, the Ratio in the series on L5178Y [1] was determined as 3.1; in the series with L5178Y [2], 46; in series [3], 4.8; in series [4], 1.25; in series [5], 1.5; in series [6] it was 6.1.

On to `OC[C@]12C3N(Cc4ccncc4)C4[C@@]5(CO)C(N(Cc6ccncc6)C1[C@]3(CO)[C@@H]5c1ccccc1)[C@]4(CO)[C@@H]2c1ccccc1`, for which the Ratio is 1.5 with L5178Y [1]; 1.1 in the series with L5178Y [2]; 1.2 in series [3]; 0.8 in series [4]; 1.3 in series [6].
